{
  "source": "ChEMBL document CHEMBL2150950",
  "about": "“Effect of 4-aryl-2-methyl-5-nitro-1,4-dihydropyridine-3-carboxylates on the guinea pig papillary muscle and isolated human vena saphena magna that is used for coronary artery bypass grafting” (2011)",
  "key": {"[1]": {"assay": "(§1) Ionotropic effect in guinea pig ventricle papillary muscles assessed as lengthening of 90% repolarized cardiac action potential duration time at 10^-4 M by microelectrode technique relative to untreated control (reference value: 132 to 176 APD50 ms)", "type": "functional, Cavia porcellus, Papillary muscle"}, "[2]": {"assay": "(§2) Ionotropic effect in guinea pig ventricle papillary muscles assessed as lengthening of 10% repolarized cardiac action potential duration time at 10^-7 M by microelectrode technique relative to untreated control (reference value: 37 to 47 APD10 ms)", "type": "functional, Cavia porcellus, Papillary muscle"}, "[3]": {"assay": "as §1, with “25%” for “90%”, “10^-5” for “10^-4”, “120” for “132”, “131 APD25” for “176 APD50”, “ms) in presence of 1 x 10^-6 M IKr channel blocker Sotalol” for “ms)”", "type": "functional, Cavia porcellus"}, "[4]": {"assay": "as §1, with “10^-6” for “10^-4”, “209” for “132”, “222” for “176”, “ms) in presence of 2 x 10^-5 M KATP channel blocker glibenclamide” for “ms)”", "type": "functional, Cavia porcellus"}, "[5]": {"assay": "Ionotropic effect in guinea pig right ventricle papillary muscles assessed as contraction force at 10^-4 M by force transduction assay relative to untreated control (reference value: 100%) in presence of 3.1 x 10^-6 M inward rectifier current blocker BaCl2", "type": "functional, Cavia porcellus, Heart right ventricle"}, "[6]": {"assay": "as §1, with “25%” for “90%”, “10^-5” for “10^-4”, “120” for “132”, “131 APD25” for “176 APD50”, “ms) in presence of 2 x 10^-5 M KATP channel blocker glibenclamide” for “ms)”", "type": "functional, Cavia porcellus"}, "[7]": {"assay": "Ionotropic effect in guinea pig right ventricle papillary muscles assessed as contraction force at 10^-4 M by force transduction assay relative to untreated control (reference value: 100%)", "type": "functional, Cavia porcellus, Papillary muscle"}, "[8]": {"assay": "as §1, with “50%” for “90%”, “10^-5” for “10^-4”, “180” for “132”, “192” for “176”, “ms) in presence of 3.1 x 10^-6 M inward rectifier current blocker BaCl2” for “ms)”", "type": "functional, Cavia porcellus"}, "[9]": {"assay": "Ionotropic effect in guinea pig right ventricle papillary muscles assessed as contraction force at 10^-5 M by force transduction assay relative to untreated control (reference value: 100%) in presence of 3.1 x 10^-6 M inward rectifier current blocker BaCl2", "type": "functional, Cavia porcellus, Heart right ventricle"}, "[10]": {"assay": "(§3) Ionotropic effect in guinea pig ventricle papillary muscles assessed as lengthening of 50% repolarized cardiac action potential duration time at 10^-4 M by microelectrode technique relative to untreated control (reference value: 132 to 176 APD50 ms)", "type": "functional, Cavia porcellus, Papillary muscle"}, "[11]": {"assay": "as §2, with “10^-4” for “10^-7”, “52” for “37”, “54” for “47”, “ms) in presence of 3.1 x 10^-6 M inward rectifier current blocker BaCl2” for “ms)”", "type": "functional, Cavia porcellus"}, "[12]": {"assay": "Ionotropic effect in guinea pig right ventricle papillary muscles assessed as contraction force at 10^-5 M by force transduction assay relative to untreated control (reference value: 100%) in presence of 1 x 10^-6 M IKr channel blocker Sotalol", "type": "functional, Cavia porcellus, Heart right ventricle"}, "[13]": {"assay": "as §1, with “10^-7” for “10^-4”, “209” for “132”, “222” for “176”, “ms) in presence of 2 x 10^-5 M KATP channel blocker glibenclamide” for “ms)”", "type": "functional, Cavia porcellus"}, "[14]": {"assay": "Ionotropic effect in guinea pig right ventricle papillary muscles assessed as contraction force at 10^-4 M by force transduction assay relative to untreated control (reference value: 100%) in presence of 1 x 10^-6 M IKr channel blocker Sotalol", "type": "functional, Cavia porcellus, Heart right ventricle"}, "[15]": {"assay": "Ionotropic effect in guinea pig right ventricle papillary muscles assessed as contraction force at 10^-6 M by force transduction assay relative to untreated control (reference value: 100%) in presence of 1 x 10^-6 M IKr channel blocker Sotalol", "type": "functional, Cavia porcellus, Heart right ventricle"}, "[16]": {"assay": "as §3, with “10^-6” for “10^-4”, “180” for “132”, “192” for “176”, “ms) in presence of 2 x 10^-5 M KATP channel blocker glibenclamide” for “ms)”", "type": "functional, Cavia porcellus"}, "[17]": {"assay": "Ionotropic effect in guinea pig right ventricle papillary muscles assessed as contraction force at 10^-4 M by force transduction assay relative to untreated control (reference value: 100%) in presence of 2 x 10^-5 M KATP channel blocker glibenclamide", "type": "functional, Cavia porcellus, Heart right ventricle"}, "[18]": {"assay": "Vasodilatory activity in human vena saphena magna assessed as reduction in phenylephrine-induced smooth muscle contraction at 0.1 uM", "type": "functional", "set-up": "scale not given: the % may be the effect or the level left", "procedure,_shortened": "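Saphenous vein rings came from 37 CABG patients. They were bathed in Tyrode's solution (mM: NaCl 137, KCl 5.4, CaCl2 1.8, MgCl2 0.9, Tris HCl 10, glucose 5; pH 7.4), equilibrated 45–60 min and washed every 15 min. Rings were precontracted with 10^-4 M phenylephrine, then given cumulative test agent at 10^-7 to 10^-4 M. Isometric relaxation was recorded, as means ± SE.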"}, "[19]": {"assay": "(§4) Ionotropic effect in guinea pig ventricle papillary muscles assessed as lengthening of 25% repolarized cardiac action potential duration time at 10^-6 M by microelectrode technique relative to untreated control (reference value: 84 to 104 APD25 ms)", "type": "functional, Cavia porcellus, Papillary muscle"}, "[20]": {"assay": "Ionotropic effect in guinea pig ventricle papillary muscles assessed as lengthening of 90% repolarized cardiac action potential duration time at 10^-5 M by microelectrode technique relative to untreated control (reference value: 132 to 176 APD50 ms)", "type": "functional, Cavia porcellus, Papillary muscle"}, "[21]": {"assay": "Ionotropic effect in guinea pig right ventricle papillary muscles assessed as contraction force at 10^-5 M by force transduction assay relative to untreated control (reference value: 100%)", "type": "functional, Cavia porcellus, Papillary muscle"}, "[22]": {"assay": "as §1, with “10^-6” for “10^-4”, “209” for “132”, “222” for “176”, “ms) in presence of 1 x 10^-6 M IKr channel blocker Sotalol” for “ms)”", "type": "functional, Cavia porcellus"}, "[23]": {"assay": "Ionotropic effect in guinea pig ventricle papillary muscles assessed as lengthening of 90% repolarized cardiac action potential duration time at 10^-7 M by microelectrode technique relative to untreated control (reference value: 132 to 176 APD50 ms)", "type": "functional, Cavia porcellus, Papillary muscle"}, "[24]": {"assay": "as §3, with “10^-6” for “10^-4”, “180” for “132”, “192” for “176”, “ms) in presence of 1 x 10^-6 M IKr channel blocker Sotalol” for “ms)”", "type": "functional, Cavia porcellus"}, "[25]": {"assay": "as §2, with “52” for “37”, “54” for “47”, “ms) in presence of 3.1 x 10^-6 M inward rectifier current blocker BaCl2” for “ms)”", "type": "functional, Cavia porcellus"}, "[26]": {"assay": "Ionotropic effect in guinea pig right ventricle papillary muscles assessed as contraction force at 10^-7 M by force transduction assay relative to untreated control (reference value: 100%)", "type": "functional, Cavia porcellus, Papillary muscle"}, "[27]": {"assay": "Ionotropic effect in guinea pig right ventricle papillary muscles assessed as contraction force at 10^-7 M by force transduction assay relative to untreated control (reference value: 100%) in presence of 1 x 10^-6 M IKr channel blocker Sotalol", "type": "functional, Cavia porcellus, Heart right ventricle"}, "[28]": {"assay": "as §4, with “120” for “84”, “131” for “104”, “ms) in presence of 1 x 10^-6 M IKr channel blocker Sotalol” for “ms)”", "type": "functional, Cavia porcellus"}, "[29]": {"assay": "Ionotropic effect in guinea pig ventricle papillary muscles assessed as lengthening of 50% repolarized cardiac action potential duration time at 10^-7 M by microelectrode technique relative to untreated control (reference value: 132 to 176 APD50 ms)", "type": "functional, Cavia porcellus, Papillary muscle"}, "[30]": {"assay": "as §2, with “52” for “37”, “54” for “47”, “ms) in presence of 2 x 10^-5 M KATP channel blocker glibenclamide” for “ms)”", "type": "functional, Cavia porcellus"}},
  "data": [
    {"compound": "CCCOCCOC(=O)C1=C(C)NC=C([N+](=O)[O-])C1c1ccccc1OC(F)F", "note": "(stereo not given)", "values": [
      {"measurement": "Time", "setting": "[1]", "value": 256, "unit": "ms"},
      {"measurement": "Time", "setting": "[2]", "value": 40, "unit": "ms"},
      {"measurement": "Time", "setting": "[3]", "value": 133.6, "unit": "ms"},
      {"measurement": "Time", "setting": "[4]", "value": 247, "unit": "ms"},
      {"measurement": "Activity", "setting": "[5]", "value": 204.5, "unit": "%"},
      {"measurement": "Time", "setting": "[6]", "value": 155, "unit": "ms"},
      {"measurement": "Activity", "setting": "[7]", "value": 190.8, "unit": "%"},
      {"measurement": "Time", "setting": "[8]", "value": 231, "unit": "ms"},
      {"measurement": "Activity", "setting": "[9]", "value": 193, "unit": "%"},
      {"measurement": "Time", "setting": "[10]", "value": 222, "unit": "ms"},
      {"measurement": "Time", "setting": "[11]", "value": 61.36, "unit": "ms"},
      {"measurement": "Activity", "setting": "[12]", "value": 100.2, "unit": "%"},
      {"measurement": "Time", "setting": "[13]", "value": 234.5, "unit": "ms"},
      {"measurement": "Activity", "setting": "[14]", "value": 154.8, "unit": "%"},
      {"measurement": "Activity", "setting": "[15]", "value": 93.6, "unit": "%"},
      {"measurement": "Time", "setting": "[16]", "value": 219, "unit": "ms"},
      {"measurement": "Activity", "setting": "[17]", "value": 211, "unit": "%"},
      {"measurement": "Activity", "setting": "[18]", "value": 26, "unit": "%"},
      {"measurement": "Time", "setting": "[19]", "value": 118.6, "unit": "ms"},
      {"measurement": "Time", "setting": "[20]", "value": 238.5, "unit": "ms"},
      {"measurement": "Activity", "setting": "[21]", "value": 134, "unit": "%"},
      {"measurement": "Time", "setting": "[22]", "value": 224, "unit": "ms"},
      {"measurement": "Time", "setting": "[23]", "value": 221.6, "unit": "ms"},
      {"measurement": "Time", "setting": "[24]", "value": 192, "unit": "ms"},
      {"measurement": "Time", "setting": "[25]", "value": 64.3, "unit": "ms"},
      {"measurement": "Activity", "setting": "[26]", "value": 108, "unit": "%"},
      {"measurement": "Activity", "setting": "[27]", "value": 85, "unit": "%"},
      {"measurement": "Time", "setting": "[28]", "value": 132.9, "unit": "ms"},
      {"measurement": "Time", "setting": "[29]", "value": 188.5, "unit": "ms"},
      {"measurement": "Time", "setting": "[30]", "value": 59.5, "unit": "ms"}
    ]}
  ]
}
